Test results taken from ChEMBL document CHEMBL1153939, “Novel antagonists of serotonin-4 receptors: synthesis and biological evaluation of pyrrolothienopyrazines” (Bioorg Med Chem, 2009).

Experiments:
[1] = target: T1, 5-hydroxytryptamine receptor 3A (Homo sapiens, UniProt P46098); test: Binding affinity at 5HT3 receptor
T1 sequence (P46098 whole entry): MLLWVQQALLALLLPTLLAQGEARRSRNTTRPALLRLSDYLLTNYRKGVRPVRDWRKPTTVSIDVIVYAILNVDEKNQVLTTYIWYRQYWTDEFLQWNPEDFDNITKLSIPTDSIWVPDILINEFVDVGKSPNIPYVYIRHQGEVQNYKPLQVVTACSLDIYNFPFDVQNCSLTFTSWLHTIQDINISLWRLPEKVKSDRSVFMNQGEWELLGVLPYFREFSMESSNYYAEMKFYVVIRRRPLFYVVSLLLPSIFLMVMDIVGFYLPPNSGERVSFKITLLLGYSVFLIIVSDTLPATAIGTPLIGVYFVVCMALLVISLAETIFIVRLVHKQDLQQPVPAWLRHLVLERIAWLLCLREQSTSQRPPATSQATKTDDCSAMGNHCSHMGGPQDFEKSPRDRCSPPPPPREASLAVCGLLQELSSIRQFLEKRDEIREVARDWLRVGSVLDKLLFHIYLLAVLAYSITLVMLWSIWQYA

[2] = target: 5-hydroxytryptamine receptor 4 (Cavia porcellus) (UniProt O70528); test: Displacement of [3H]GR-113808 from 5HT4 receptor in guinea pig striatum membrane at 10 nM; format: cell membranes
Procedure, shortened: (§1)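 Guinea pig membranes (15 µg protein/mL) incubated 30 min at 37 °C with 0.6 nM [3H]GR113808 in 50 mM HEPES, pH 7.4, with fixed test concentrations. Nonspecific binding defined with 10 µM serotonin.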

[3] = target: 5-hydroxytryptamine receptor 4 (Cavia porcellus, UniProt O70528); test: Displacement of [3H]GR-113808 from 5HT4 receptor in guinea pig striatum membrane; format: cell membranes; procedure, shortened: as §1
[4] = target: T2, 5-hydroxytryptamine receptor 1A (Homo sapiens, UniProt P08908); test: Displacement of [3H]8OH-DPAT from human recombinant 5HT1A receptor
T2 sequence (P08908 whole entry): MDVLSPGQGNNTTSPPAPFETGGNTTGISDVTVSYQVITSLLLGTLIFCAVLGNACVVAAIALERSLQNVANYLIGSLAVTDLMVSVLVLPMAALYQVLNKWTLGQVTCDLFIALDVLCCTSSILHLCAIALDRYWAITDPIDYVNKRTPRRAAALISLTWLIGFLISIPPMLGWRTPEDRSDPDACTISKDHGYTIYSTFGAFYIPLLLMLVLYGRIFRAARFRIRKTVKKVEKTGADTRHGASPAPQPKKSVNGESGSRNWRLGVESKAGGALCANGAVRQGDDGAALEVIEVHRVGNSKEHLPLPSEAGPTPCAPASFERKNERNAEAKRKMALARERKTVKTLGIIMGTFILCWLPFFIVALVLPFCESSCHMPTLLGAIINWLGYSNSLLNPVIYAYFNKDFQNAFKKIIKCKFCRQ

[5] = target: 5-hydroxytryptamine receptor 2A (Homo sapiens, UniProt P28223); test: Displacement of [3H]ketanserin form human recombinant 5HT2A receptor
[6] = target: 5-hydroxytryptamine receptor 2B (Homo sapiens, UniProt P41595); test: Displacement of [3H]mesulergine from human recombinant 5HT2B receptor
[7] = target: T3, 5-hydroxytryptamine receptor 2C (Homo sapiens, UniProt P28335); test: Displacement of [3H]mesulergine from human recombinant 5HT2C receptor
T3 sequence (P28335 whole entry): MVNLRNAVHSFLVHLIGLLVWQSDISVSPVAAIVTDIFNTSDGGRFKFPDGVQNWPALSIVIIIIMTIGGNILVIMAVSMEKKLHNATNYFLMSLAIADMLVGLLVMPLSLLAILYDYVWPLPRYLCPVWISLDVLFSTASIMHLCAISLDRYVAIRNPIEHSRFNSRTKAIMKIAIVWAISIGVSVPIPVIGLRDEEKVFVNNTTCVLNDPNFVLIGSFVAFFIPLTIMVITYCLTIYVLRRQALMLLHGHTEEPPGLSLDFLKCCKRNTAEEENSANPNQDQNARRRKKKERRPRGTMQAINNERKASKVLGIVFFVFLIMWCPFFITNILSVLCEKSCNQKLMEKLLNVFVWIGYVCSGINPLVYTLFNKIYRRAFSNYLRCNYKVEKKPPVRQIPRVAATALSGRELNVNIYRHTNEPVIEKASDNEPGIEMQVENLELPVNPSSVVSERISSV

[8] = target: T1, 5-hydroxytryptamine receptor 3A; test: Displacement of [3H]granisetron from human recombinant 5HT3 receptor
[9] = target: 5-hydroxytryptamine receptor 6 (Homo sapiens, UniProt P50406); test: Displacement of [3H]LSD form human recombinant 5HT6 receptor
Procedure, shortened: (§2)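 Membranes from sf9 cells expressing human 5-HT6 (14 µg/mL) or 5-HT7 (38 µg/mL) incubated 90 min at 27 °C with 2 nM [3H]LSD in 50 mM Tris-HCl containing 10 mM MgSO4 and 0.5 mM EDTA. Nonspecific binding defined with clozapine (10 and 250 µM).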

[10] = target: 5-hydroxytryptamine receptor 7 (Homo sapiens, UniProt P34969); test: Displacement of [3H]LSD form human recombinant 5HT7 receptor; procedure, shortened: as §2
[11] = target: 5-hydroxytryptamine receptor 4 (Cavia porcellus) (UniProt O70528); test: Displacement of [3H]GR-113808 from 5HT4 receptor in guinea pig striatum membrane at 1 uM; format: cell membranes; procedure, shortened: as §1
[12] = target: 5-hydroxytryptamine receptor 4 (Homo sapiens, UniProt Q13639); test: Binding affinity at 5HT4 receptor
5-hydroxytryptamine receptor 4 (Homo sapiens, UniProt Q13639), sequence (Q13639 whole entry): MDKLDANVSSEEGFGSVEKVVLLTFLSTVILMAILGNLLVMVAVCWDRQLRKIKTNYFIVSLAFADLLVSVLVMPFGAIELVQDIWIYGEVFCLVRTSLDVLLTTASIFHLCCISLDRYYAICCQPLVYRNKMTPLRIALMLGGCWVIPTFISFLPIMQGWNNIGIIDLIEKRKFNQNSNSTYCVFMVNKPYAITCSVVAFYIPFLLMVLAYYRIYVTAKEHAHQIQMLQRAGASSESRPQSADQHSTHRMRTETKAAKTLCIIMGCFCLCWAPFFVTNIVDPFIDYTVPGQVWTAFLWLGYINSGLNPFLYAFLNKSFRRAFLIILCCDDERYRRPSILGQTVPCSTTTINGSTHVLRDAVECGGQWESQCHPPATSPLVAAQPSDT

5-hydroxytryptamine receptor 4 (Cavia porcellus, UniProt O70528), sequence (O70528 whole entry): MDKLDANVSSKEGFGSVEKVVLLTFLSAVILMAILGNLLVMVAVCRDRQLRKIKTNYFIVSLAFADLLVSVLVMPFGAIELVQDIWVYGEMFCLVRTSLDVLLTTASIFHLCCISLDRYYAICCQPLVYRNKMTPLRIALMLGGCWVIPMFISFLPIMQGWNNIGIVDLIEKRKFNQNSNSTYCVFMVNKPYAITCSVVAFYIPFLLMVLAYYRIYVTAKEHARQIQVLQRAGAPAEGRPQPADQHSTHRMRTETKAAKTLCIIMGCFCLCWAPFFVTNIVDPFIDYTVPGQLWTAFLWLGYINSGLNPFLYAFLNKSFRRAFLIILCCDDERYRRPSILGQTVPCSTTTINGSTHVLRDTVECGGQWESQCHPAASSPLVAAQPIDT
5-hydroxytryptamine receptor 4 (Cavia porcellus), sequence (O70528 whole entry): as above
5-hydroxytryptamine receptor 2A, sequence (P28223 whole entry): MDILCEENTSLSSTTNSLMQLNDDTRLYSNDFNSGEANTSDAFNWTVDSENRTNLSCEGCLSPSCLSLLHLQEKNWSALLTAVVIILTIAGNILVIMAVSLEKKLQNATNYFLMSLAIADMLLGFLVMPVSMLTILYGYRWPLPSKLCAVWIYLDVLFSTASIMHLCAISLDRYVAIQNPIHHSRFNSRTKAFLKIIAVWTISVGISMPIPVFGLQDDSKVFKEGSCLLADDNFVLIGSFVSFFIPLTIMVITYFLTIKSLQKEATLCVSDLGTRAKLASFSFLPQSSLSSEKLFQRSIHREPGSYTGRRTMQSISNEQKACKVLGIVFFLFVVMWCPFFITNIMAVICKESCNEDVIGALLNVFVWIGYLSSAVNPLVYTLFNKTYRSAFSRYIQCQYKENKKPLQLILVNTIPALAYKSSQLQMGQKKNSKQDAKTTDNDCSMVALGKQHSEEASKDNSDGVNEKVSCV
5-hydroxytryptamine receptor 2B, sequence (P41595 whole entry): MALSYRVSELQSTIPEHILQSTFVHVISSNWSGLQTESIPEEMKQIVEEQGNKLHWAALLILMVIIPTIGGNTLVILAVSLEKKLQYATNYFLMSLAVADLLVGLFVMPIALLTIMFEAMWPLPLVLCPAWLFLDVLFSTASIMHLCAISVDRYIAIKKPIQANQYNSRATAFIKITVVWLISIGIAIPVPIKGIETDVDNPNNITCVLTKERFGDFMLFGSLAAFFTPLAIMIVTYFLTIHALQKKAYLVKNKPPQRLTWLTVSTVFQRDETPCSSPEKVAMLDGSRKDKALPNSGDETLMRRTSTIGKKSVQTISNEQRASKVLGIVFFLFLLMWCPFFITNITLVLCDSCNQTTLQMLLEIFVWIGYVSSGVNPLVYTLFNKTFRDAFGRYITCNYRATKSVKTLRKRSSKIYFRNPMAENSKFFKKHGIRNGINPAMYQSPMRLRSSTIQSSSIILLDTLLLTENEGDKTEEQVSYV
5-hydroxytryptamine receptor 6, sequence (P50406 whole entry): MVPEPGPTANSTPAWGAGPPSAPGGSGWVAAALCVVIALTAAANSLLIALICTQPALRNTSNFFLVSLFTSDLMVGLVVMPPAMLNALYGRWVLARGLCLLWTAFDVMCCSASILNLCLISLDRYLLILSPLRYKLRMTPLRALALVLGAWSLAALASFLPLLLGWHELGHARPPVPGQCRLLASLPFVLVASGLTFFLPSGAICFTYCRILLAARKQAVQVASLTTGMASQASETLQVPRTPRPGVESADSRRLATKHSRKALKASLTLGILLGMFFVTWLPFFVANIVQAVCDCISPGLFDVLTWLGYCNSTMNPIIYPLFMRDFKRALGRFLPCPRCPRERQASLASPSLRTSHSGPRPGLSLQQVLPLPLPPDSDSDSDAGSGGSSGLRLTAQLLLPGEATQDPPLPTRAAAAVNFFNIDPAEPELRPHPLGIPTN
5-hydroxytryptamine receptor 7, sequence (P34969 whole entry): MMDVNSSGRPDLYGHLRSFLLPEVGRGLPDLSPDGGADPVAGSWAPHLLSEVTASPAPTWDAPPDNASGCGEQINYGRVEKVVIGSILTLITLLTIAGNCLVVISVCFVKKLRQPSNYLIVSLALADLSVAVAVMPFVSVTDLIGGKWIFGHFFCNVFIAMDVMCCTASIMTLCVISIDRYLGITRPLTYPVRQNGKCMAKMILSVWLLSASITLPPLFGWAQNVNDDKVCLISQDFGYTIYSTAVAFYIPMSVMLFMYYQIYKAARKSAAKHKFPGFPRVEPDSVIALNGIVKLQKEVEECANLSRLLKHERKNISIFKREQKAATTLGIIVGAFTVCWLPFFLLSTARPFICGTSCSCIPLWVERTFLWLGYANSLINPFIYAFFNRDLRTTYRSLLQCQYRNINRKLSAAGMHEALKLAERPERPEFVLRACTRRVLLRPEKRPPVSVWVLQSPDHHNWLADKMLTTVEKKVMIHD

SMILES | inhibition [2] [%] | Ki [3] [nM] | inhibition [11] [%] | also measured
CCN(CC)CCOC(=O)c1cc(Cl)c(N)cc1OC |  |  |  | Ki [1]: 126 nM
CCCCN1CCC(COc2nc3ccsc3n3cccc23)CC1 | 31 | 20.9 | 100 | IC50 [4]: 5250 nM; IC50 [5]: 166 nM; IC50 [6]: 52.5 nM; IC50 [7]: 29500 nM; IC50 [8]: > 10000 nM; IC50 [9]: > 10000 nM; IC50 [10]: > 1000 nM
CCCN1CCC(COc2nc3ccsc3n3cccc23)CC1 | 97 | 16.2 | 100 | 
CN(CCOc1nc2ccsc2n2cccc12)Cc1ccccc1 | 2 |  | 20 | 
c1cc2c(OC3CCNCC3)nc3ccsc3n2c1 | 0 |  | 26 | 
c1cc2c(OCC3CCCCN3)nc3ccsc3n2c1 (configuration not stated) | 18 |  | 90 | 
CCCCN1CCC(CNC(=O)c2c3n(c4ccccc24)CCCO3)CC1 [PIBOSEROD] |  |  |  | Ki [1]: > 1000 nM
c1cc2c(OCCC3CCCCN3)nc3ccsc3n2c1 (configuration not stated) | 5 | 617 | 90 | 
CCCCN1CCN(CCOc2nc3ccsc3n3cccc23)CC1 | 12 |  | 66 | 
CNCCOc1nc2ccsc2n2cccc12 | 9 |  | 7 | 
C=CCCN1CCC(COc2nc3ccsc3n3cccc23)CC1 | 23 | 37.2 | 100 | 
c1cc2c(OCC3CCNCC3)nc3ccsc3n2c1 | 8 |  | 74 | 
CCCCN1CCCC(COc2nc3ccsc3n3cccc23)C1 (configuration not stated) | 0 |  | 82 | 
c1cc2c(OCCN3CCCCC3)nc3ccsc3n2c1 | 5 | 417 | 73 | 
CCCN1CCN(CCOc2nc3ccsc3n3cccc23)CC1 | 0 |  | 72 | 
CCCCN1CCC(COc2nc3scc(C)c3n3cccc23)CC1 | 75 | 5.37 | 100 | 
Cc1csc2nc(OCCCN3CCCCC3)c3cccn3c12 | 26 | 12.9 | 100 | 
CCCCN1CCC(COC(=O)c2cc(Cl)c(N)c3c2OCCO3)CC1 |  |  |  | Ki [1]: 158 nM; Ki [12]: 0.0158 nM
c1cc2c(OCCCN3CCCCC3)nc3ccsc3n2c1 | 30 | 52.5 | 100 | 

SMILES | inhibition [2] [%] | Ki [3] [nM] | inhibition [11] [%] | also measured
c1cc2c(OCCN3CCOCC3)nc3ccsc3n2c1 | 12 |  | 18 | 
C=CCN1CCC(COc2nc3sccc3n3cccc23)CC1 | 49 | 29.5 | 99 | 
CCCCN1CCC(COc2nc3sccc3n3cccc23)CC1 | 56 | 20.9 | 100 | 
CCCN1CCCC(COc2nc3ccsc3n3cccc23)C1 (configuration not stated) | 0 |  | 91 | 
c1cc2c(OCCCCN3CCCCC3)nc3ccsc3n2c1 | 16 | 57.5 | 100 | 
c1ccc(CN2CCC(COc3nc4ccsc4n4cccc34)CC2)cc1 | 0 | 63.1 | 100 | 
CCCCCN1CCC(COc2nc3sccc3n3cccc23)CC1 | 13 | 49 | 100 | 
CCCN1CCCCC1CCOc1nc2ccsc2n2cccc12 (configuration not stated) | 0 |  | 72 | 
c1cc2c(OCCN3CCNCC3)nc3ccsc3n2c1 | 0 |  | 38 | 
COCCCN1CCC(NC(=O)c2cc(Cl)c(N)c3c2OCC3)CC1 [PRUCALOPRIDE] |  |  |  | Ki [1]: 3980 nM
Cc1csc2nc(OCC3CCN(C)CC3)c3cccn3c12 | 13 |  | 100 | 
Cc1csc2nc(OCC3CCN(Cc4ccccc4)CC3)c3cccn3c12 | 11 |  | 100 | 
CN1[C@@H]2CC[C@H]1C[C@@H](OC(=O)c1c[nH]c3ccccc13)C2 [TROPISETRON] |  |  |  | Ki [12]: 200 nM
C=CCN1CCC(COc2nc3ccsc3n3cccc23)CC1 | 32 | 8.71 | 95 | 
CN1CCC(COc2nc3ccsc3n3cccc23)CC1 | 0 | 58.9 | 100 | 
NCCOc1nc2ccsc2n2cccc12 | 0 |  | 0 | 
CCC(C)N1CCC(COc2nc3ccsc3n3cccc23)CC1 (configuration not stated) | 2 |  | 56 | 
CN1CCC(COc2nc3sccc3n3cccc23)CC1 | 20 | 38 | 100 | 
CCN1CCC(COc2nc3scc(C)c3n3cccc23)CC1 | 30 | 9.55 | 100 | 

SMILES | inhibition [2] [%] | Ki [3] [nM] | inhibition [11] [%] | also measured
c1cc2c(OC3CN4CCC3CC4)nc3ccsc3n2c1 (configuration not stated) | 11 |  | 53 | 
C=CCCN1CCC(COc2nc3scc(C)c3n3cccc23)CC1 | 28 | 11.2 | 100 | 
c1cc2c(OCCN3CCCC3)nc3ccsc3n2c1 | 7 |  | 60 | 
COc1cc(N)c(Cl)cc1C(=O)OCCCN1CCCCC1 |  |  |  | Ki [1]: 2000 nM; Ki [12]: 31.6 nM
C=CCN1CCC(COc2nc3scc(C)c3n3cccc23)CC1 | 26 | 8.51 | 100 | 
c1cc2c(OCCCN3CCCC3)nc3ccsc3n2c1 | 15 | 74.1 | 100 | 
CCCN1CCC(Oc2nc3ccsc3n3cccc23)CC1 | 10 |  | 67 | 
CCCCCN1CCC(COc2nc3scc(C)c3n3cccc23)CC1 | 20 |  | 100 | 
CCN(CC)CCCCOc1nc2ccsc2n2cccc12 | 34 | 16.2 | 100 | 
Cc1csc2nc(OCC3CCN(C(C)C)CC3)c3cccn3c12 | 30 | 6.46 | 100 | 
CCC(C)N1CCC(COc2nc3scc(C)c3n3cccc23)CC1 (configuration not stated) | 18 |  | 100 | 
CCCCN1CCC(Oc2nc3ccsc3n3cccc23)CC1 | 1 |  | 50 | 
CCCCCN1CCC(COc2nc3ccsc3n3cccc23)CC1 | 55 | 25.7 | 99 | 
CCCN1CCC(COc2nc3sccc3n3cccc23)CC1 | 54 | 11.7 | 100 | 
CC(C)N1CCC(COc2nc3ccsc3n3cccc23)CC1 | 38 | 18.2 | 100 | 
CCCCCNC(=N)N/N=C/c1c[nH]c2ccc(OC)cc12 [TEGASEROD] |  |  |  | Ki [1]: > 10000 nM; Ki [12]: 3.98 nM
c1cc2c(OCCCN3CCNCC3)nc3ccsc3n2c1 | 14 |  | 75 | 
CCN1CCC(COc2nc3sccc3n3cccc23)CC1 | 0 |  | 92 | 
c1ccc(CN2CCN(CCOc3nc4ccsc4n4cccc34)CC2)cc1 | 0 |  | 13 | 
